From ChEMBL document CHEMBL4477197, “Antitumor Activity of Spicatoside A by Modulation of Autophagy and Apoptosis in Human Colorectal Cancer Cells” (J Nat Prod, 2016) come the findings set out here.

For orientation: IC50 means the point on the concentration scale where inhibition reaches its midpoint. Lower therefore signals higher potency.

The test system of one assay is MRC5. Kind of assay: Antiproliferative activity against human MRC5 cells after 24 to 72 hrs by SRB assay. The class given is cell-based. Summed up: (§1)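 Cells from ATCC were grown at 37 °C in 5% CO2, in RPMI 1640 (A549, HCT116, SNU-638) or DMEM (MDA-MB-231, SK-HEP-1, MRC5) with 10% FBS. They were seeded at 6 × 10^3 cells/well for 24 h, then exposed for 72 h. Cells were TCA-fixed, stained with 0.4% SRB, and read at 515 nm against day-zero plates. IC50 came from nonlinear regression, as means ± SD.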
For orientation: Sulforhodamine B stains cellular protein and so reports cell mass.

Another assay concerns SK-HEP1. Kind of assay: Antiproliferative activity against human SKHEP1 cells after 24 to 72 hrs by SRB assay. The class given is functional, cell-based. The method, boiled down:
as §1

Another assay deals with SNU-638. Kind of assay: Antiproliferative activity against human SNU638 cells after 24 to 72 hrs by SRB assay. It counts as functional, cell-based. The method, boiled down: as §1
In the next assay the test system is A549. Kind of assay: Antiproliferative activity against human A549 cells after 24 to 72 hrs by SRB assay. The class given is functional, cell-based. The method, boiled down:
as §1

The next assay relates to HCT-116. As to the kind of experiment: Antiproliferative activity against human HCT116 cells after 24 to 72 hrs by SRB assay. It counts as functional, cell-based. Summed up: as §1
The next assay deals with MDA-MB-231. As to the kind of experiment: Antiproliferative activity against human MDA-MB-231 cells after 24 to 72 hrs by SRB assay. The class given is functional, cell-based. The method, boiled down:
as §1

For the compound `Cc1c2ccncc2c(C)c2c1[nH]c1ccccc12` [ELLIPTECINE], the IC50 in the assay on MRC5 came to 1300 nM; in the assay with SK-HEP1, 400 nM; with SNU-638, 2700 nM; in the assay on A549 it was 400 nM; in the assay with HCT-116 it was 1000 nM; in the assay on MDA-MB-231, 100 nM.
